pIC50: −log10 of the molar value. Active and inactive are the calls of the source. The rule behind the calls is not given here.
Tests used:
K562 [1] = assay: Induction of apoptosis in human K562 cells assessed as early apoptotic cells at 1 uM after 48 hrs by annexin V/PI staining based flow cytometry (reference value: 3.89 %); format: functional
K562 [2] = assay: Induction of apoptosis in human K562 cells assessed as late apoptotic cells at 1 uM after 48 hrs by annexin V/PI staining based flow cytometry (reference value: 0.26 %); format: functional
K562 [3] = assay: Induction of apoptosis in human K562 cells assessed as early apoptotic cells at 2.5 uM after 48 hrs by annexin V/PI staining based flow cytometry (reference value: 3.89 %); format: functional
K562 [4] = assay: Induction of apoptosis in human K562 cells after 48 hrs by annexin V/PI staining based flow cytometry; format: functional, cell-based
K562 [5] = assay: Induction of apoptosis in human K562 cells assessed as cleavage of caspase-3 at 1 uM after 36 hrs by Western blot analysis; format: functional, cell-based
In short: (§1)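 K562 cells in 6 cm dishes treated 36 h at various concentrations. Cells lysed on ice for 0.5 h and spun at 20,000 g. Protein measured by BCA. Lysates run on 12% SDS-PAGE and transferred to PVDF. Membranes blocked in 5% milk and probed overnight at 4 °C with primary antibody against cleaved caspase-9, -7, -3, cleaved PARP or Bcl-XL.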

K562 [6] = assay: Induction of apoptosis in human K562 cells assessed as cleavage of caspase-7 at 1 uM after 36 hrs by Western blot analysis; format: functional, cell-based; in short: as §1
K562 [7] = assay: Induction of apoptosis in human K562 cells assessed as cleavage of PARP at 1 uM after 36 hrs by Western blot analysis; format: functional, cell-based; in short: as §1
K562 [8] = assay: Induction of apoptosis in human K562 cells assessed as loss of mitochondrial membrane potential at 1 uM after 24 hrs by JC-1 staining based fluorescence microscopy; format: functional, cell-based
In short: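 K562 cells exposed to 1 μM for 24 h. Stained with a JC-1 kit and viewed by fluorescence microscopy (red aggregates versus green monomers). Untreated cells served as blank; CCCP at 10 μM as positive control.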

NCI-H520 = assay: Antiproliferative activity against human NCI-H520 cells after 48 hrs by MTT assay; format: functional, cell-based; details: NCI-H520, 48 h
In short: (§2)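 Adherent lines seeded at 6×10^3 cells/well and allowed 12 h attachment. Media: NCI-H520 and HeLa RPMI-1640; HepG2, MCF-7, CNE-2, A375, A172 and U118-MG DMEM; U251 MEM-EBSS; all with 10% FBS, 37 °C, 5% CO2. Dosed 48 h at final 50, 25, 10, 1 and 0.1 μM. MTT 4 h, formazan dissolved in DMSO, A490. IC50 from the dose series.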

U-251 = assay: Antiproliferative activity against human U251 cells after 48 hrs by MTT assay; format: functional, cell-based; details: U-251, 48 h; in short: as §2
HeLa = assay: Antiproliferative activity against human HeLa cells after 48 hrs by MTT assay; format: functional, cell-based; in short: as §2
[9] = Antiproliferative activity against human CNE2 cells after 48 hrs by MTT assay; format: functional, cell-based; details: CNE-2, 48 h; in short: as §2
[10] = Antiproliferative activity against human U118MG cells after 48 hrs by MTT assay; format: functional, cell-based; details: U-118-MG; in short: as §2
HepG2 = assay: Antiproliferative activity against human HepG2 cells after 48 hrs by MTT assay; format: functional, cell-based; details: HepG2, 48 h; in short: as §2
MCF7 = assay: Antiproliferative activity against human MCF7 cells after 48 hrs by MTT assay; format: functional, cell-based; details: MCF7, 48 h; in short: as §2
Calf thymus DNA [11] = assay: Binding affinity to calf thymus DNA at 10 uM after 5 mins by UV-vis spectroscopy; format: nucleic-acid assay; details: Bos taurus
In short: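 Compound in 5 mM Tris-HCl, 50 mM NaCl, pH 7.2, titrated with ct DNA at 0–30 μM (bp). Incubated 5 min before reading. Absorbance at 425 nm followed. Kb taken as slope/intercept of [DNA]/(εa−εf) versus [DNA]. ct DNA quantified with ε260 6600 M⁻¹cm⁻¹.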

Calf thymus DNA [12] = assay: Binding affinity to calf thymus DNA assessed as increase in DNA viscosity at 6 to 36 uM by viscosity method; format: nucleic-acid assay; details: Bos taurus
In short: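 ct DNA at 200 μM in Tris-HCl buffer, compound at 6–36 μM, viscometer held at 25.0 °C. Flow times read in triplicate and averaged. η = (t−t0)/t0; (η/η0)^1/3 plotted against the compound:DNA ratio.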

[13] = target: T1, DNA topoisomerase 1 (Homo sapiens) (UniProt P11387); assay: Inhibition of recombinant human Topo1-mediated relation of supercoiled pBR322 DNA at 50 uM after 30 mins by agarose gel electrophoresis
T1 sequence (whole entry): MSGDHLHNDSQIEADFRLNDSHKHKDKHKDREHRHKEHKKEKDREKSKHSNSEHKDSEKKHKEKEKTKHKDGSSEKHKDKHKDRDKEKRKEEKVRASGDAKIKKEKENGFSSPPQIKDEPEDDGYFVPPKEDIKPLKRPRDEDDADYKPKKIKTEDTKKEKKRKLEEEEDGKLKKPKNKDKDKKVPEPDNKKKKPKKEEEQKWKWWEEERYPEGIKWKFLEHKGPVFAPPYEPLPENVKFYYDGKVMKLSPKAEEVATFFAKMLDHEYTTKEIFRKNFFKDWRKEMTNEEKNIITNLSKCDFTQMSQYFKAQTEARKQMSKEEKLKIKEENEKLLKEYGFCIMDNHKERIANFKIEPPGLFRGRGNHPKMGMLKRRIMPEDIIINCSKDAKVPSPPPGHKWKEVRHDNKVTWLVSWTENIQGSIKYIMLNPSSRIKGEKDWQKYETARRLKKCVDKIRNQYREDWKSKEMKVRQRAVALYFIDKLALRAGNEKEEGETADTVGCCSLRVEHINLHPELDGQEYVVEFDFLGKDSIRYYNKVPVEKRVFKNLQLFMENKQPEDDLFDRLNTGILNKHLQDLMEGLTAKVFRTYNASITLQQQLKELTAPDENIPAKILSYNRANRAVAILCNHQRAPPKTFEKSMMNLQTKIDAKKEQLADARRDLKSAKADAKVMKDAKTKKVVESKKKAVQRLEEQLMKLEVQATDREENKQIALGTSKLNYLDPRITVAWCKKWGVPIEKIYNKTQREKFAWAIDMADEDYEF
In short: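 pBR322 at 100 ng with 1.0 unit recombinant human topo I. Incubated 30 min at 37 °C in 35 mM Tris-HCl pH 8.0, 5 mM MgCl2, 72 mM KCl, 0.01% BSA, 2 mM spermidine and 5 mM DTT. Run on 1% agarose in TAE at 100 V for 25 min. EB-stained gel viewed under UV.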

K562 [14] = assay: Induction of apoptosis in human K562 cells assessed as early apoptotic cells at 0.05 uM after 48 hrs by annexin V/PI staining based flow cytometry (reference value: 3.89 %); format: functional
K562 [15] = assay: Induction of apoptosis in human K562 cells assessed as late apoptotic cells at 0.05 uM after 48 hrs by annexin V/PI staining based flow cytometry (reference value: 0.26 %); format: functional
K562 [16] = assay: Induction of apoptosis in human K562 cells assessed as late apoptotic cells at 0.5 uM after 48 hrs by annexin V/PI staining based flow cytometry (reference value: 0.26 %); format: functional

Cc1cccc2c(=O)c3c(NCc4ccncc4)ccc(C(=O)NCCN(C)C)c3[nH]c12
Activity (K562 [1]): 27.06% | Activity (K562 [2]): 7.54% | Activity (K562 [3]): 54.93% | Activity (K562 [4]): Dose-dependent effect | Activity (K562 [5]): Active | Activity (K562 [6]): Active | Activity (K562 [7]): Active | Activity (K562 [8]): Active | pIC50 (NCI-H520): 5.99 | pIC50 (U-251): 6.10 | pIC50 (HeLa): 5.42 | pIC50 [9]: 6.01 | pIC50 [10]: 5.97 | pIC50 (HepG2): 6.49 | pIC50 (MCF7): 5.59 | Kb (Calf thymus DNA [11]): 5.1 ×10⁴ /M | Activity (Calf thymus DNA [12]): Active | inhibition [13]: Active | Activity (K562 [14]): 8.98% | Activity (K562 [15]): 0.49% | Activity (K562 [16]): 2.13%

— ChEMBL document CHEMBL3407337, “Molecular design, synthesis and biological research of novel pyridyl acridones as potent DNA-binding and apoptosis-inducing agents” (Eur J Med Chem, 2015)
